# Sampled rows, rich in hits. Any-hit rate of the full collection: about 1.8%.
# CHRM4 agonist – human M4 muscarinic receptor agonists, primary screen, CHO-K1 cells, Fluo-8 calcium fluorescence; hit rate 0.14% among 360,000; CHO-K1 hM4/Gqi5; vehicle 0%, full acetylcholine response 100%; activation, % at 3 µM; Muscarinic acetylcholine receptor M4 (Homo sapiens), P08173; AID 624127, 2012;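 active means activation above the run mean over all test wells plus 3 SD, cut at about 32% in these data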;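 further: peak over basal fluorescence ratio per well then scaled between controls; 0% = DMSO wells and 100% = acetylcholine at EC100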
# CHRM4 PAM – human M4 muscarinic receptor positive allosteric modulators, primary screen, CHO-K1 cells, Fluo-8 calcium fluorescence; hit rate 0.4% among 360,000; CHO-K1 hM4/Gqi5, ACh EC20; 0% = ACh EC20, 100% = maximal ACh; activation, % at 3 µM;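 active means activation above its plate's cutoff, the mean activation of sample wells plus 3 SD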
# CHRM4 antagonist – human M4 muscarinic receptor antagonists, primary screen, CHO cells, Fluo-8 calcium fluorescence. Muscarinic acetylcholine receptor M4 (Homo sapiens), P08173. CHO-hM4 cells, ACh EC80. inhibition, % at 3 µM. hit rate 0.73% among 360,000;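 active means inhibition above its plate's cutoff, the mean inhibition of sample wells plus 3 SD, cut at about 27% in these data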;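 further: 0% = acetylcholine EC80 with DMSO and 100% = DMSO without agonist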
# CHRM5 antagonist – human M5 muscarinic receptor antagonists, primary screen, CHO cells, Fluo-8 calcium fluorescence. Muscarinic acetylcholine receptor M5 (Homo sapiens), P08912. CHO-hM5 cells, ACh EC80. inhibition, % at 3 µM. hit rate 0.59% among 360,000;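 active means inhibition above a per-plate cutoff, the mean of that plate's test compounds plus 3 SD, cut at about 27% in these data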;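 further: 0% = acetylcholine EC80 with DMSO and 100% = DMSO without agonist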
# Target sequence (P08912 whole entry, looked up): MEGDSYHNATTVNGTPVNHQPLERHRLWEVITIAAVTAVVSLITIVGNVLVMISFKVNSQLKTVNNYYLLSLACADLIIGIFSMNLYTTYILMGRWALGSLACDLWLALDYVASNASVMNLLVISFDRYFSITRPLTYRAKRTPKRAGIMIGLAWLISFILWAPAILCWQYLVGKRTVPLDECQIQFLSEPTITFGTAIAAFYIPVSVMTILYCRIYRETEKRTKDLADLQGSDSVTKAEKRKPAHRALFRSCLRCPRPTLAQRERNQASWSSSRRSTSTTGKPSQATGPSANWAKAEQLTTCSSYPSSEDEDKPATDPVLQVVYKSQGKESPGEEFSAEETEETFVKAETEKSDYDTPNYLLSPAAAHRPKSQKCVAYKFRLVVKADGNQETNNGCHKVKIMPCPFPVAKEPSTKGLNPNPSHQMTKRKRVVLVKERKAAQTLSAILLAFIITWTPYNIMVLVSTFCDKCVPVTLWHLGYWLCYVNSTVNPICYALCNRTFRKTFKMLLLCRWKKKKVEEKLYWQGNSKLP
# M5 PAM – human M5 muscarinic receptor positive allosteric modulators, primary screen, CHO-K1 cells, Fluo-8 calcium fluorescence. activation, % at 3 µM. CHO-K1 hM5, ACh EC20 PAM; 0% = ACh EC20, 100% = ACh EC100. hit rate 0.3% among 360,000;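 active means activation above the run cutoff, the mean activation of all test compounds plus 3 SD, cut at about 18% in these data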
#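 system = human M5 receptor in CHO-K1 cells | compound = one concentration, 3 µM final (nominal) | schedule = Post-acetylcholine fluorescence recording 140 s | signal = Fluo-8 calcium dye fluorescence, kinetic read | benchmarks = low control EC20 acetylcholine (0%), high control EC100 acetylcholine (100%) | repeats = singlicate, one well per test compound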
# CHRM5 agonist – human M5 muscarinic receptor agonists, primary screen, CHO-K1 cells, Fluo-8 calcium fluorescence; CHO-K1 hM5 cells; 0% DMSO wells, 100% maximal acetylcholine response; activation, % at 3 µM; hit rate 0.19% among 360,000; AID 624037, 2012;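 active means activation above the run's mean over test compounds plus 3 SD, cut at about 23% in these data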;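 further: signal is peak over basal fluorescence ratio across the kinetic read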
# * hit, by the source's call.
SMILES,CHRM4 agonist,CHRM4 PAM,CHRM4 antagonist,CHRM5 antagonist,M5 PAM,CHRM5 agonist
COc1ccc2[nH]cc(/C=N/NS(=O)(=O)c3ccc(C)cc3)c2c1,7,7,28*,3,-3,1
Cc1cccc(N2C(=O)N3[C@H](c4ccc(F)cc4)[C@@H]4C(=O)N(C5CCCCC5)C(=O)[C@@H]4[C@]3(Cc3ccc(Cl)cc3)C2=O)c1,1,6,5,4,13,0
Cc1cc(-n2cccn2)ccc1CN1CCN(CC(C)C)C(CCO)C1 (stereo not given),0,-41,55*,-5,-4,-18
Cc1ccc(-c2nn(-c3ccccc3)cc2CN(Cc2ccccc2)C(=O)c2ccco2)o1,10,-27,52*,10,-13,2
CCC(=O)Nc1cc(OC)c(NC(=S)Nc2ccccc2CC)cc1OC,2,3,-5,-7,2,3
O=C(N/N=C/c1cccc2cccnc12)c1ccccc1O,7,-26,35*,25,-9,5
O=C(Nc1nnc(SCCC2OCCO2)s1)C1CC(=O)N(c2ccccc2)C1 (stereo not given),3,-3,-8,-5,0,-1
CCOc1ccc(C(CC(=O)O)NC(=O)C(CC)c2ccccc2)cc1 (stereo not given),1,2,4,7,0,-3
O=S(=O)(NCC1CCCO1)c1ccc(-c2ccc(S(=O)(=O)NCC3CCCO3)cc2)cc1 (stereo not given),13,-14,9,35*,-25,7
CCCCn1nnnc1C(c1cccc2ccccc12)N1CCN(C/C=C/c2ccccc2)CC1 (stereo not given),1,-17,84*,96*,-23,-6
Cc1sc(NC(=S)NC(=O)c2ccco2)c(C(N)=O)c1C,13,-6,1,31*,-19,1
Clc1ccc(-c2nc3ccc(Br)cn3c2Cc2cccc(Cl)c2)cc1,-1,-7,-2,-1,0,-4
CN1C(=O)c2ccc(C(=O)NCc3ccco3)cc2C1=O,1,6,0,1,-2,-3
CC(OC(=O)c1ccc([N+](=O)[O-])o1)C(=O)Nc1nc(-c2ccc(F)c(F)c2)cs1 (stereo not given),13,-15,17,15,-33,-5
Cc1ccc(NC(=S)N(Cc2ccc(Cl)cc2)Cc2ccc(C(=O)O)cc2)cc1Cl,-1,-3,6,-2,0,-4
CN(CCC#N)C(=O)COC(=O)c1cc(Cl)cc(Cl)c1N,1,-4,1,-5,3,1
COc1ccc(-n2c(-c3ccc(Cl)cc3)c[n+]3c2CCc2ccccc2-3)cc1,1,-14,24,11,-4,-10
CC(C)(C)n1nnnc1C(c1ccnc2ccccc12)N1CCN(C/C=C/c2ccccc2)CC1 (stereo not given),3,-2,0,7,-16,-7
COc1ccc(C(C#N)=Cc2ccc(N(C)CCC#N)cc2)cc1,5,-7,11,28*,-16,3
CC(C)(C)c1ccc(-n2ncc3c2CCCC3NC(=O)CN2CCCCC2=O)cc1 (stereo not given),3,-2,1,-15,8,1
CC(C)C[C@H]1CN=C(N(C)C)N1CCc1cccc(F)c1,2,-4,10,0,0,-12
O=C(CN1CCCC1)NC(=O)NC1CCCC1,0,-1,1,-2,7,0
Nc1nonc1-n1nnc(C(=O)N/N=C/c2cccs2)c1-c1ccc2c(c1)OCO2,69*,-4,-11,-21,-2,57*
COCCNc1ncnc2c1ncn2[C@H]1CN(Cc2cc(OC)c(OC)c(OC)c2)C[C@@H](CO)O1,0,-6,-1,3,-7,1
COc1ccc(C(CNC(=O)c2ccc(NS(=O)(=O)c3ccc(F)c(C)c3)cc2)N2CCCC2)cc1 (stereo not given),2,-13,28*,-4,-1,-13
SMILES,CHRM4 agonist,CHRM4 PAM,CHRM4 antagonist,CHRM5 antagonist,M5 PAM,CHRM5 agonist
COc1ccccc1NC(=O)COC(=O)C1=NN(c2ccccc2)C(=O)CC1,1,16,-1,-3,19*,3
O=C(c1ccccc1)n1c2ccccc2c(=O)n1-c1ccccc1CCl,2,2,-7,4,0,-2
COc1ccc(CN(C)C(=O)c2cc(-c3ccc(OC)c(OC)c3)nc3ccccc23)c(OC)c1,13,-11,27*,20,-8,-5
CC(C)N1CCN(C(=O)c2ccc(NC(=O)c3ccc(Br)o3)cc2)CC1,1,10,0,-2,20*,3
CC(=O)NNC(=O)C(O)(c1ccccc1)c1ccccc1,0,-2,4,-6,1,-1
COc1cc(NC(=O)[C@H]2O[C@@H](n3cnc4c(N)ncnc43)[C@H](O)[C@@H]2O)cc(OC)c1OC,3,0,-1,5,7,3
CCN(CC)c1ccc(/C=C(\C#N)C(=O)c2ccc(Br)cc2)cc1,58*,-10,51*,70*,-18,108*
CCNC(=O)C1(C)CCN(Cc2csc(-c3ccccc3)n2)C1 (stereo not given),1,-2,6,-3,-2,0
Cc1ccc(C)c(N2CCN(c3ccc4cc(S(=O)(=O)N5CCCCC5)ccc4n3)CC2)c1,3,8,-20,-22,18*,-2
COc1cccc(C(=O)O/N=C(\N)CS(=O)(=O)c2ccccc2)c1,2,1,4,-1,0,-1
COc1cccc(NC(=O)Nc2cc(Cl)ccc2C)c1,10,-4,-4,32*,-7,0
COc1cc(S(=O)(=O)n2ccc(C)n2)c(C)cc1C,-1,-3,4,4,0,0
CCCOC1CCCN(C(=O)c2cc(Cl)c(Cl)cc2C(=O)O)C1 (stereo not given),3,-6,9,5,-11,25*
COc1cccc(CN(C)C(=O)c2cc(-c3ccc(F)cc3)nc3ccccc23)c1,14,-9,16,2,-7,2
CCCOc1ccc(OC(=O)c2ccc(Br)o2)cc1,76*,12,3,-2,-4,9
O=C1NC[C@@H](CCCCN2C[C@H](Cc3ccc(O)cc3)N(CC3CCCCC3)C(=O)C2=O)N(Cc2ccccc2)C1=O,37*,5,-11,0,-3,7
CC(C)(C)OC(=O)C[C@H]1C/C=C\C[C@@H](CC(=O)N(CCO)Cc2ccccc2)C(=O)NC[C@@H](c2ccccc2)OC1=O,4,6,-15,2,6,3
O=S(=O)(Nc1nc2c(s1)CCCC2)c1ccc(F)cc1,1,-1,-3,9,-3,-7
COc1ccc(NC(=O)C(C)N2C(=O)c3ccccc3C2=O)c(OC)c1 (stereo not given),0,-3,-3,-18,18*,3
CN(C)CCN1C(=O)C(=O)/C(=C(/O)c2ccc(F)cc2)C1c1ccccc1F (stereo not given),-1,-16,14,29*,-7,-3
COc1ccc2[nH]c(=O)c(CN(C(=O)c3cccnc3)c3ccc(C)cc3C)cc2c1,8,-9,-6,12,-7,2
